Only some compounds are listed: those with a hit (about 1.9% of all), similar ones and a draw of the others.
Cneo AK release: causes C. neoformans cell lysis | adenylate kinase release luminescence, 4 h; normalised: neutral wells 0, clomiphene wells 100 | lysis activity, % at 15 µM | hit rate 0.2% among 360,000 | AID 651654;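 active = mean lysis activity across replicates of at least 80%, whatever share of replicates individually reach that level; inactive = mean lysis activity below 80%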
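Material – Cryptococcus neoformans yeast cells · Quantity – 5 × 10^6 yeast cells/mL · Buffer or medium – YPD medium · Compound – single dose · Timing – 4 h static compound exposure, 37 °C, read 1 h post-reagent · Signal – adenylate kinase release luminescence · Read-out basis – lysis from increased AK signal · Benchmarks – Clomiphene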
DENV2 CPE rescue: DENV2-induced cell death inhibition; DENV2-infected cells, cytopathic effect rescue, plate reader; CPE inhibition, % at 9.99 µM; hit rate 1.7% among 350,000; in the data active = CPE inhibition above about 20%, passing the limit was not always enough; inconclusive = no clear call, values can overlap the other calls; tested in BHK-21 cells
PGC1a acetyl inh: lowers PGC1a acetylation signal in U2OS cells | AlphaScreen anti-acetyl-lysine; with virally co-expressed GCN5 acetyltransferase | inhibition, % at 15.6 µM | hit rate 0.17% among 350,000 | AID 651687;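 active = every replicate shows inhibition of at least 40%; inconclusive = mean inhibition at least 40% but some replicate below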
FN deposition inh: fibronectin deposition inhibition | inhibition, % at 12.6 µM | AID 743247 | hit rate 0.086% among 350,000 | AH1F fibroblasts, Alexa488-fibronectin deposition fluorescence, overnight;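 active = mean inhibition across replicates of 30% or more, regardless of how many single replicates reach that level; inconclusive = mean under 30% yet at least half of replicates reach 30%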
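Assay system: AH1F fibroblasts assembling fluorescent fibronectin matrix; Amount: 10000 AH1F cells per well; Buffer or medium: DMEM, 2% serum; Probe or stimulus: Alexa488-fibronectin, 24 nM final in well; Doses: single compound dose, delivered by pin transfer; Incubation: 1 h adhesion, overnight exposure; Measured by: fluorescence 485/525 nm; Read-out: fibronectin deposition inhibition.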
CFTR F508del cor: CFTR F508del correction in bronchial cells; CFBE cells, YFP halide quenching; stimulated with forskolin plus potentiator P3; % fluorescence drop versus neutral controls; activity (quench increase), % at 7.58 µM; hit rate 0.36% among 350,000; AID 720511;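 active = mean added fluorescence quench of at least 8% versus neutral control, with both replicates also reaching 8%; inconclusive = only one of the mean or replicate conditions met; inactive = mean below 8% and not both replicates reaching 8%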;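 note: cells transiently co-express mutant CFTR-F508del with the halide-sensitive YFP; corrector assay measuring rescue of mutant channel to the surface after 24 h compound exposure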
XiGFP reactiv: X-chromosome reactivation activator. activation, % at 7.58 µM. hit rate 0.055% among 360,000. XiGFP mouse fibroblasts, % GFP-positive cells imaging, 3 d; cells co-treated with 5-aza-dC sensitizer; scaled so ellipticine positive control = 100%;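 active = mean normalized replicate activation at least 10% and every replicate at or above 10%; inconclusive = only one of the two criteria met; inactive = mean below 10% and not all replicates reach 10%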
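assay system = SV40-immortalized XiGFP fibroblast cells, line 68-5-11 | buffer or medium = DMEM plus 5-aza-dC sensitizer | doses = single-point pinned compound dosing | times = 3-day compound exposure, then 15 min fixation at room temperature | benchmarks = positive control ellipticine, 6 µM final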
A number is an active result; - = inactive; ? = inconclusive; . = not tested or not shown; ! = not active in a repeat.

SMILES	Cneo AK release	DENV2 CPE rescue	PGC1a acetyl inh	FN deposition inh	CFTR F508del cor	XiGFP reactiv
O=C(NCCc1ccncc1)[C@@H]1[C@@H](CO)[C@@H]2Cn3c(ccc(-c4cccnc4)c3=O)[C@@H]2N1C(=O)C1CC1	-	-	.	.	-	-
O=C(Nc1ccc(O)cc1C(=O)O)c1ccc2c(c1)C(=O)N(Cc1ccco1)C2=O	-	.	-	-	.	.
C[C@H]1CN(C)C(=O)c2cc(NS(C)(=O)=O)ccc2O[C@H]1CN(C)S(C)(=O)=O	.	.	.	-	.	-
O=C(C[C@H]1C=C[C@@H](NC(=O)Nc2ccc(C(F)(F)F)cc2)[C@@H](CO)O1)NCc1ccccn1	.	20.1	-	-	-	-
COCC(=O)Nc1ccc2c(c1)OC[C@H](C)N(Cc1cncnc1)C[C@@H](C)[C@@H](OC)CN(C)C2=O	.	.	-	-	-	-
C[C@@H]1CN([C@H](C)CO)C(=O)c2cc(NS(=O)(=O)c3cccs3)ccc2O[C@@H](C)CCCCO[C@@H]1CN(C)C(=O)CCC(F)(F)F	-	31	-	.	-	-
COc1ccccc1NC(=O)N1C[C@@H](O)COC[C@H]2O[C@H](CC(=O)NCCc3ccccc3)CC[C@@H]21	-	-	-	-	-	-
C/C=C/c1ccc2c(c1)O[C@@H](CN(C)C(=O)Nc1ccccc1)[C@H](C)CN([C@H](C)CO)S2(=O)=O	-	27.7	-	-	-	-
C[C@@H]1CN([C@@H](C)CO)C(=O)Cc2cc(NC(=O)c3ccncc3)ccc2O[C@@H]1CN(C)Cc1ccc(C(F)(F)F)cc1	-	31	-	-	-	-
Cc1noc(C)c1NC(=O)Nc1cccc2c1O[C@H](CN(C)Cc1ccc(C(F)(F)F)cc1)[C@@H](C)CN([C@@H](C)CO)C2=O	-	-	-	.	-	-
Cc1nn(-c2ccccc2)c(C)c1NC(=O)COC(=O)CCOc1ccccc1	-	-	-	-	-	-
CN(C)S(=O)(=O)c1cc(NC(=O)CN2CCCc3ccccc32)ccc1Cl	-	-	-	-	-	-
Cc1ccc(-c2ccc3c(c2)O[C@H](CN(C)Cc2ccccn2)[C@@H](C)CN([C@H](C)CO)S3(=O)=O)cc1	-	-	-	.	16.1	-
CO[C@H]1CN(C)C(=O)c2ccc(NC(=O)Nc3ccc(C(F)(F)F)cc3)cc2OC[C@H](C)NC[C@@H]1C	.	68.2	-	-	-	-
CN(C)S(=O)(=O)c1cc(NC(=O)CN2CCc3ccccc32)ccc1Cl	.	-	74.6	-	-	-
COCc1cn(CC[C@H]2CC[C@@H](NC(=O)Nc3ccc(OC)cc3)[C@H](CO)O2)nn1	-	-	-	.	-	-
C[C@H]1CCCCO[C@@H](CN(C)S(=O)(=O)c2ccc(Cl)cc2)[C@@H](C)CN([C@@H](C)CO)C(=O)c2cc(NC(=O)NC3CCCCC3)ccc2O1	-	-	-	.	-	-
CC=Cc1ccc2n(c1=O)C[C@@H]1[C@@H](CO)[C@H](C(=O)NC3Cc4ccccc4C3)[C@H]2N1C(C)=O (mixture of isomers)	-	31	.	.	.	-
COc1ccc(Nc2ccnc3ccccc23)cc1	.	.	51	.	.	.
CCC(=O)N[C@H]1C=C[C@H](CC(=O)NCc2cc(F)cc(F)c2)O[C@H]1CO	-	-	-	-	-	-
COc1ccccc1NC(=O)N1C[C@@H]2[C@H](c3ccccc31)[C@@H](CO)N2C(C)=O	-	43.9	-	.	-	-
O=C(c1cccc(F)c1)N1C[C@H]2[C@@H](c3ccccc31)[C@@H](CO)N2C(=O)c1cccc(F)c1	-	20.9	-	-	-	-
O=C(CCCc1ccccc1)Nc1cccc(C(=O)O)c1	.	-	-	32.7	-	-
CC(C)[C@@H]1CC2=C(C(=O)OC(C)(C)O2)[C@H](CCc2ccccc2)O1	.	42	.	-	-	-
CC(=O)Oc1ccc(N2C(=O)c3cccc4c([N+](=O)[O-])ccc(c34)C2=O)cc1	-	-	-	-	32.0	-
SMILES	Cneo AK release	DENV2 CPE rescue	PGC1a acetyl inh	FN deposition inh	CFTR F508del cor	XiGFP reactiv
Cc1noc(C)c1S(=O)(=O)Nc1ccc2c(c1)C(=O)N([C@@H](C)CO)C[C@@H](C)[C@H](CN(C)S(=O)(=O)c1ccc(F)cc1)O2	.	-	-	.	-	-
Cc1noc(C)c1NC(=O)N(C)C[C@@H]1Oc2ccc(NC(=O)CCCN(C)C)cc2C(=O)N([C@H](C)CO)C[C@H]1C	.	-	-	-	-	-
Oc1[nH]c2ccccc2c1N=NC(=S)N1CCOCC1	-	.	-	.	.	.
CCOc1ccc(CN2CCN(CCCc3ccccc3)CC2CCO)cc1 (stereo not drawn)	-	22.0	.	-	-	-
C[C@@H]1CN([C@H](C)CO)C(=O)c2cc(NC(=O)C3CCCCC3)ccc2O[C@H]1CN(C)S(=O)(=O)c1ccccc1	-	-	.	.	-	-
O=C(COC(=O)CCC1CCCC1)Nc1ccccc1Br	-	-	.	-	-	-
Cc1ccc(S(=O)(=O)N2CCOCC2)cc1NC(=O)CSc1nnc(COc2ccccc2F)n1N	-	-	-	-	28.2	-
CN(C)CC(=O)N[C@@H]1CC[C@H](CCNC(=O)C2CC2)O[C@H]1CO	.	-	-	-	-	-
CCN(CC)C(=O)C1CCN(Cc2ccc(OCc3ccccc3)cc2)CC1	-	27.6	-	-	-	-
O=C(Nc1cc([N+](=O)[O-])ccc1O)c1ccc2c(c1)C(=O)N(Cc1ccco1)C2=O	-	25.5	.	-	-	-
Cc1ccc(S(=O)(=O)Nc2cccc3c2O[C@@H](CN(C)S(=O)(=O)c2ccccc2)[C@H](C)CN([C@H](C)CO)C3=O)cc1	-	-	-	.	-	-
O=C(c1cnccn1)N1CC[C@H]2[C@H](CO)Nc3ccc(-c4ccccc4F)cc3[C@H]21	-	.	-	-	-	-
COc1ccc(CN2[C@H](CO)[C@@H]3c4ccccc4N(C(=O)Nc4ccccc4)C[C@@H]32)cc1	-	-	-	.	-	-
C[C@@H]1CN([C@@H](C)CO)C(=O)c2cc(-c3cncnc3)cnc2O[C@H]1CN(C)C(=O)Nc1ccc2c(c1)OCO2	-	47.0	-	.	-	-
CN(C)c1ccc2c(c1)[C@@H]1C[C@@H](CC(=O)NCc3ccc(Oc4ccccc4)cc3)O[C@H](CO)[C@@H]1O2	-	-	-	-	17.4	-
O=S(=O)(c1cnc(Cl)c(Cl)c1)N1CCCc2ccccc21	.	-	.	.	.	-
C[C@H]1CN([C@@H](C)CO)C(=O)Cc2cc(NS(=O)(=O)c3ccc(Cl)cc3)ccc2O[C@@H]1CN(C)S(=O)(=O)c1cn(C)cn1	-	-	-	.	-	-

Screening data as filed in PubChem.
